Results taken from ChEMBL document CHEMBL1142894, “Preparation of 5-aryl-3-alkylthio-l,2,4-triazoles and corresponding sulfones with antiinflammatory-analgesic activity” (Bioorg Med Chem, 2007).
Activity calls are given as the source filed them. The calls are words filed in the database; no cut-off is given here.

What was measured:
Mus musculus [1] = test: Analgesic activity against p-benzoquinone-induced abdominal constriction in Swiss albino mouse assessed as number of writhings at 200 mg/kg, po; type: functional, Abdomen
Method in brief: (§1)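 Test samples given orally in 0.5% CMC; vehicle to controls. 60 min later, 2.5% (v/v) p-benzoquinone in distilled water, 0.1 ml/10 g, given i.p. Mice housed singly; writhes counted for 15 min starting 5 min after injection. Activity is % change from vehicle controls. n = 6; mean ± SEM.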

Mus musculus [2] = test: Inhibition of carrageenan-induced paw edema in Swiss albino mouse at 50 mg/kg, po after 90 mins relative to control; type: functional; details: 1.5 h
Method in brief: (§2)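 Mice, n = 6 per group. Test agent given orally as a suspension in 0.5% sodium CMC in distilled water; controls received vehicle only. Afterwards, 0.5 mg/25 ll carrageenan in saline (154 mM NaCl) injected subplantar into the right hind paw, saline into the left. Right-minus-left footpad thickness measured by dial gauge caliper every 90 min for 6 h. Inhibition is relative to vehicle-control group means.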

Mus musculus [3] = test: Gastric-ulcerogenic effect in Swiss albino mouse assessed as lesions at 100 mg/kg, po; type: functional, organism-based; set-up: dose 100 mg/kg
Method in brief: (§3)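 Mice killed under deep ether anesthesia 3 h after the writhing test; the oral dose in 0.5% CMC was the one used in that test. Stomachs removed, opened along the great curvature and examined under a dissecting microscope for lesions or bleeding. Reported as ratio of ulceration; n = 6.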

Mus musculus [4] = test: Analgesic activity against p-benzoquinone-induced abdominal constriction in Swiss albino mouse assessed as number of writhings at 25 mg/kg, po; type: functional, Abdomen; method in brief: as §1
Mus musculus [5] = test: Inhibition of carrageenan-induced paw edema in Swiss albino mouse at 200 mg/kg, po after 90 mins relative to control; type: functional; details: 1.5 h
Method in brief: (§4)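 Oral dosing in 0.5% CMC; vehicle to controls. Then carrageenan (0.5 mg/25 ll, freshly suspended in 154 mM saline) injected into the right hind paw subplantar tissue; saline into the left paw. Right-left footpad thickness difference measured by dial gauge calliper every 90 min over 6 h. Inhibition % is relative to vehicle control. n = 6; mean ± SEM.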

Mus musculus [6] = test: Antiinflammatory activity against carrageenan-induced paw edema in Swiss albino mouse assessed as swelling thickness at 200 mg/kg, po after 360 mins; type: functional; method in brief: as §4
Mus musculus [7] = test: Inhibition of carrageenan-induced paw edema in Swiss albino mouse at 25 mg/kg, po after 270 mins relative to control; type: functional; details: 4.5 h; method in brief: as §4
Mus musculus [8] = test: Gastric-ulcerogenic effect in Swiss albino mouse assessed as lesions at 25 mg/kg, po; type: functional, organism-based; set-up: dose 25 mg/kg; method in brief: as §3
Mus musculus [9] = test: Inhibition of carrageenan-induced paw edema in Swiss albino mouse at 100 mg/kg, po after 360 mins relative to control; type: functional; details: 6 h; method in brief: as §4
Mus musculus [10] = test: Acute toxicity in Swiss albino mouse assessed as lethal effect at 200 mg/kg/day, po after 72 hrs; type: organism-based; set-up: route oral; details: in vivo
Method in brief: (§5)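 Oral single dose suspended in 0.5% carboxymethylcellulose, given after a 24 h fast; food and water returned 1 h after dosing. Vehicle-only controls. Mice observed at 1 h, then once daily for 72 h, for toxic signs and mortality.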

Mus musculus [11] = test: Antiinflammatory activity against carrageenan-induced paw edema in Swiss albino mouse assessed as swelling thickness at 50 mg/kg, po after 90 mins; type: functional; method in brief: as §4
Mus musculus [12] = test: Inhibition of p-benzoquinone-induced writhing in Swiss albino mouse at 200 mg/kg, po relative to control; type: functional
Method in brief: (§6)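 Mice, n = 6 per group, dosed orally with a suspension in 0.5% sodium CMC. 60 min later, 0.1 ml/10 g of 2.5% […] p-benzoquinone in distilled water given ip. Abdominal writhes counted per animal for 15 min, starting 5 min after injection. Expressed as % change in mean writhing count versus vehicle controls.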

Mus musculus [13] = test: Inhibition of carrageenan-induced paw edema in Swiss albino mouse at 200 mg/kg, po after 360 mins relative to control; type: functional; details: 6 h; method in brief: as §4
Mus musculus [14] = test: Inhibition of carrageenan-induced paw edema in Swiss albino mouse at 50 mg/kg, po after 180 mins relative to control; type: functional; details: 3 h; method in brief: as §4
Mus musculus [15] = test: Antiinflammatory activity against carrageenan-induced paw edema in Swiss albino mouse assessed as swelling thickness at 25 mg/kg, po after 90 mins; type: functional; method in brief: as §4
Mus musculus [16] = test: Acute toxicity in Swiss albino mouse assessed as lethal effect at 100 mg/kg/day, po after 72 hrs; type: organism-based; set-up: route oral; details: in vivo; method in brief: as §5
Mus musculus [17] = test: Inhibition of carrageenan-induced paw edema in Swiss albino mouse at 25 mg/kg, po after 360 mins relative to control; type: functional; details: 6 h; method in brief: as §4
Mus musculus [18] = test: Antiinflammatory activity against carrageenan-induced paw edema in Swiss albino mouse assessed as swelling thickness at 200 mg/kg, po after 270 mins; type: functional; method in brief: as §4
Mus musculus [19] = test: Antiinflammatory activity against carrageenan-induced paw edema in Swiss albino mouse assessed as swelling thickness at 100 mg/kg, po after 270 mins; type: functional; method in brief: as §4
Mus musculus [20] = test: Inhibition of carrageenan-induced paw edema in Swiss albino mouse at 100 mg/kg, po after 180 mins relative to control; type: functional; details: 3 h; method in brief: as §4
Mus musculus [21] = test: Antiinflammatory activity against carrageenan-induced paw edema in Swiss albino mouse assessed as swelling thickness at 50 mg/kg, po after 270 mins; type: functional; method in brief: as §4
Mus musculus [22] = test: Antiinflammatory activity against carrageenan-induced paw edema in Swiss albino mouse assessed as swelling thickness at 25 mg/kg, po after 360 mins; type: functional; method in brief: as §4
Mus musculus [23] = test: Inhibition of carrageenan-induced paw edema in Swiss albino mouse at 25 mg/kg, po after 180 mins relative to control; type: functional; details: 3 h; method in brief: as §4
Mus musculus [24] = test: Inhibition of carrageenan-induced paw edema in Swiss albino mouse at 25 mg/kg, po after 90 mins relative to control; type: functional; details: 1.5 h; method in brief: as §4
Mus musculus [25] = test: Inhibition of carrageenan-induced paw edema in Swiss albino mouse at 100 mg/kg, po after 90 mins relative to control; type: functional; details: 1.5 h; method in brief: as §4
Mus musculus [26] = test: Inhibition of carrageenan-induced paw edema in Swiss albino mouse at 200 mg/kg, po after 270 mins relative to control; type: functional; details: 4.5 h; method in brief: as §4
Mus musculus [27] = test: Antiinflammatory activity against carrageenan-induced paw edema in Swiss albino mouse assessed as swelling thickness at 100 mg/kg, po after 360 mins; type: functional; method in brief: as §4
Mus musculus [28] = test: Antiinflammatory activity against carrageenan-induced paw edema in Swiss albino mouse assessed as swelling thickness at 50 mg/kg, po after 360 mins; type: functional; method in brief: as §4
Mus musculus [29] = test: Antiinflammatory activity against carrageenan-induced paw edema in Swiss albino mouse assessed as swelling thickness at 100 mg/kg, po after 180 mins; type: functional; method in brief: as §4
Mus musculus [30] = test: Inhibition of carrageenan-induced paw edema in Swiss albino mouse at 200 mg/kg, po after 180 mins relative to control; type: functional; details: 3 h; method in brief: as §4
Mus musculus [31] = test: Antiinflammatory activity against carrageenan-induced paw edema in Swiss albino mouse assessed as swelling thickness at 25 mg/kg, po after 270 mins; type: functional; method in brief: as §4
Mus musculus [32] = test: Inhibition of p-benzoquinone-induced writhing in Swiss albino mouse at 100 mg/kg, po relative to control; type: functional; method in brief: as §6
Mus musculus [33] = test: Analgesic activity against p-benzoquinone-induced abdominal constriction in Swiss albino mouse assessed as number of writhings at 50 mg/kg, po; type: functional, Abdomen; method in brief: as §1
Mus musculus [34] = test: Antiinflammatory activity against carrageenan-induced paw edema in Swiss albino mouse assessed as swelling thickness at 200 mg/kg, po after 180 mins; type: functional; method in brief: as §4
Mus musculus [35] = test: Antiinflammatory activity against carrageenan-induced paw edema in Swiss albino mouse assessed as swelling thickness at 200 mg/kg, po after 90 mins; type: functional; method in brief: as §4
Mus musculus [36] = test: Acute toxicity in Swiss albino mouse assessed as lethal effect at 50 mg/kg/day, po after 72 hrs; type: organism-based; set-up: route oral; details: in vivo; method in brief: as §5
Mus musculus [37] = test: Antiinflammatory activity against carrageenan-induced paw edema in Swiss albino mouse assessed as swelling thickness at 50 mg/kg, po after 180 mins; type: functional; method in brief: as §4
Mus musculus [38] = test: Gastric-ulcerogenic effect in Swiss albino mouse assessed as lesions at 50 mg/kg, po; type: functional, organism-based; set-up: dose 50 mg/kg; method in brief: as §3
Mus musculus [39] = test: Inhibition of carrageenan-induced paw edema in Swiss albino mouse at 50 mg/kg, po after 270 mins relative to control; type: functional; details: 4.5 h; method in brief: as §2
Mus musculus [40] = test: Inhibition of p-benzoquinone-induced writhing in Swiss albino mouse at 50 mg/kg, po relative to control; type: functional; method in brief: as §6
Mus musculus [41] = test: Antiinflammatory activity against carrageenan-induced paw edema in Swiss albino mouse assessed as swelling thickness at 100 mg/kg, po after 90 mins; type: functional; method in brief: as §4
Mus musculus [42] = test: Inhibition of carrageenan-induced paw edema in Swiss albino mouse at 50 mg/kg, po after 360 mins relative to control; type: functional; details: 6 h; method in brief: as §2
Mus musculus [43] = test: Acute toxicity in Swiss albino mouse assessed as lethal effect at 25 mg/kg/day, po after 72 hrs; type: organism-based; set-up: route oral; details: in vivo; method in brief: as §5
Mus musculus [44] = test: Analgesic activity against p-benzoquinone-induced abdominal constriction in Swiss albino mouse assessed as number of writhings at 100 mg/kg, po; type: functional, Abdomen; method in brief: as §1
Mus musculus [45] = test: Antiinflammatory activity against carrageenan-induced paw edema in Swiss albino mouse assessed as swelling thickness at 25 mg/kg, po after 180 mins; type: functional; method in brief: as §4
Mus musculus [46] = test: Inhibition of p-benzoquinone-induced writhing in Swiss albino mouse at 25 mg/kg, po relative to control; type: functional; method in brief: as §6
Mus musculus [47] = test: Inhibition of carrageenan-induced paw edema in Swiss albino mouse at 100 mg/kg, po after 270 mins relative to control; type: functional; details: 4.5 h; method in brief: as §4

CCS(=O)(=O)c1nc(-c2ccccc2)n[nH]1
Activity (Mus musculus [1]): 48.5 | inhibition in vivo at 50 mg/kg (Mus musculus [2]): 26.3% | Activity (Mus musculus [3]): Active | Activity (Mus musculus [4]): 38.2 | inhibition in vivo at 200 mg/kg (Mus musculus [5]): 9.9% | Activity (Mus musculus [6]): 65.2 10^-2mm | inhibition in vivo at 25 mg/kg (Mus musculus [7]): 10.3% | Activity (Mus musculus [8]): Active | inhibition in vivo at 100 mg/kg (Mus musculus [9]): 36.8% | Activity (Mus musculus [10]): Non-toxic | Activity (Mus musculus [11]): 39.2 10^-2mm | inhibition in vivo at 200 mg/kg (Mus musculus [12]): 5.6% | inhibition in vivo at 200 mg/kg (Mus musculus [13]): 9.4% | inhibition in vivo at 50 mg/kg (Mus musculus [14]): 30.5% | Activity (Mus musculus [15]): 48.6 10^-2mm | Activity (Mus musculus [16]): Non-toxic | inhibition in vivo at 25 mg/kg (Mus musculus [17]): 13.3% | Activity (Mus musculus [18]): 57.6 10^-2mm | Activity (Mus musculus [19]): 39.2 10^-2mm | inhibition in vivo at 100 mg/kg (Mus musculus [20]): 31.7% | Activity (Mus musculus [21]): 44.6 10^-2mm | Activity (Mus musculus [22]): 62.4 10^-2mm | inhibition in vivo at 25 mg/kg (Mus musculus [23]): 7.7% | inhibition in vivo at 25 mg/kg (Mus musculus [24]): 8.6% | inhibition in vivo at 100 mg/kg (Mus musculus [25]): 25.9% | inhibition in vivo at 200 mg/kg (Mus musculus [26]): 11.1% | Activity (Mus musculus [27]): 43.5 10^-2mm | Activity (Mus musculus [28]): 44.2 10^-2mm | Activity (Mus musculus [29]): 35.2 10^-2mm | inhibition in vivo at 200 mg/kg (Mus musculus [30]): 11.9% | Activity (Mus musculus [31]): 58.1 10^-2mm | inhibition in vivo at 100 mg/kg (Mus musculus [32]): 41.9% | Activity (Mus musculus [33]): 26.7 | Activity (Mus musculus [34]): 52.3 10^-2mm | Activity (Mus musculus [35]): 47.9 10^-2mm | Activity (Mus musculus [36]): Non-toxic | Activity (Mus musculus [37]): 41.3 10^-2mm | Activity (Mus musculus [38]): Active | inhibition in vivo at 50 mg/kg (Mus musculus [39]): 31.2% | inhibition in vivo at 50 mg/kg (Mus musculus [40]): 48.1% | Activity (Mus musculus [41]): 33.2 10^-2mm | inhibition in vivo at 50 mg/kg (Mus musculus [42]): 38.6% | Activity (Mus musculus [43]): Non-toxic | Activity (Mus musculus [44]): 27.5 | Activity (Mus musculus [45]): 54.9 10^-2mm | inhibition in vivo at 25 mg/kg (Mus musculus [46]): 25.7% | inhibition in vivo at 100 mg/kg (Mus musculus [47]): 33.3%
